Experimental data from different studies.
Target: Cytochrome P450 2C19 (CYP2C19, Homo sapiens, UniProt P33261)
Observed: enzyme activity
Action: inhibitor

Cc1ccc2nc(-c3ccccc3)c(CNc3ccc(F)cc3)n2c1 — IC50: 0.93 µM
Nc1nc(N)c2nc(CNc3ccc(C(=O)NCCc4ccccc4)cc3)cnc2n1 — IC50 (luciferase): 15.1 µM
CCc1cc(/C(C)=N/OCc2ccc(C3CCCCC3)c(C(F)(F)F)c2)ccc1CN1CC(C(=O)O)C1 — IC50 (human; liver microsomes; 20 min): > 0.5 µM
COc1ccc2[nH]c([S+]([O-])Cc3ncc(C)c(OC)c3C)nc2c1 (stereo not drawn) — IC50 (human; liver microsomes; 90 min; pH 7.4): 0.662 µM
COc1ccc2c(Cc3ccccc3F)c3n(c(=O)c2c1OC)CCc1cc2c(cc1-3)OCO2 — IC50: 4.7 µM
CCOC(=O)C1CCN(C(=O)c2ccc(N(CC)Cc3cnc4nc(N)nc(N)c4n3)cc2)CC1 — IC50 (luciferase): 6.76 µM
COc1ccc2c(Cc3ccccc3F)c3[n+](cc2c1OC)CCc1cc2c(cc1-3)OCO2 — IC50: > 10 µM
CCC(C)(C)C(=O)O[C@H]1C[C@@H](C)C=C2C=C[C@H](C)[C@H](CC[C@@H](O)C[C@@H](O)CC(=O)O)[C@H]21 — IC50 (fluorescence): > 100 µM
Nc1nc(N)c2nc(CNc3ccc(C(=O)c4ccccc4)cc3)cnc2n1 — IC50 (luciferase): 25.1 µM
C[C@H]1CN(c2n[nH]c3nc(N[C@H]4CC[C@H](NS(=O)(=O)CCC(F)(F)F)CC4)ncc23)CCO1 — IC50: > 100 µM
CCCCCNC(=N)N/N=C/c1c[nH]c2ccc(OC)cc12 — IC50 (fluorescence): 1.17 µM
CCN(Cc1cnc2nc(N)nc(N)c2n1)c1ccc(C(=O)c2ccccc2)cc1 — IC50 (luciferase): 0.282 µM
